The text below walks through data of PubChem BioAssay.

The source made the active and inactive calls.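 Rule for the calls, unless noted: active = viability at or under a set limit in both replicates, limit being median viability minus 3 SD (cut at about 48% in these data, passing the limit was not always enough); inconclusive = at or under the limit in just one replicate; inactive = at or above the limit in both replicates.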

A short description of assay [1]: reducers of endogenous Her2 protein level, primary screen, SKBR3 breast tumor cells, AlphaScreen, ATP viability (AID 461;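 active = Her2 level under about 52% in both replicate screens, with viability over 70% of control, limit read from the data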;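 for Her2 level: lower value means less Her2 protein in the cells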;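 for viability: percent of carrier control wells set as 100% viability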). The conditions noted are these: 18-24 h, measured here: SKBR3 viability, ATP luminescence, at 10 µM. On the technique in general: Bead proximity is the source of the signal in Alpha formats.
Assay [2] concerns the target Receptor tyrosine-protein kinase erbB-2 (Homo sapiens) (UniProt P04626). The assay is described as above. The conditions noted are these: 18-24 h, at 10 µM, stronger effect = lower value.
A short description of assay [3]: SK-BR-3 cell growth inhibitors, pilot screen, 24 h, human (AID 572;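 active = viability at or below 10% of carrier control in both of two separate runs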;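 note: compound exposure lasted between 18 and 24 h rather than exactly 24 h; 100% = carrier-treated control wells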). As to conditions: SK-BR-3 viability, CellTiter-Glo luminescence, at 10 µM, stronger effect = lower value.
Assay [4] in a line: HUVEC growth inhibition – cell-based, human, primary screen (AID 575;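 active = viability at or below 30% in both replicate assays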;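 note: 100% = median of untreated cell wells with 0.1% DMSO on each plate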). As to conditions: HUVEC proliferation, CellTiter-Glo luminescence, 72 h; at 10 µM; stronger effect = lower value. An outline of the steps:
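Timing: 72 h treatment at 37 °C; material: HUVEC primary cells; technique: CellTiter-Glo luminescence measuring cellular ATP; controls: vehicle and MePR control wells; measure: percent of median DMSO-control luminescence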
Background: In ATP-based viability assays light output follows the ATP content of the culture.

A short description of assay [5]: growth inhibitors of H69AR lung tumor, primary screen, human, duplicate replicates (AID 580).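 Note: 100% = mean luminescence of untreated wells and 0% = no signal.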 As to conditions: H69AR lung tumor cells viability, ATP luminescence, 72 h; at 10 µM; stronger effect = lower value.
The nature of assay [6]: reversal of MRP1-mediated doxorubicin resistance, pilot screen, H69AR cells, doxorubicin co-treatment (AID 601;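 active = viability loss from added drug above about 55%, and viability with drug at most 40%, in both replicates, limit read from the data, passing the limit was not always enough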). As to conditions: CellTiter-Glo, 72 h, at 10 µM; for differential viability (reversal): stronger effect = higher value.
The nature of assay [7]: 384-well plate pilot, post-Golgi transport modulator project, inhibition of yeast transport mutant growth (AID 636; in the data active = inhibition above about 31%). As to conditions: absorbance 615 nm, about 18 h, stronger effect = higher value.
Assay [8] in a line: growth suppression of yeast trafficking mutant, preliminary HTS, modulators of trafficking downstream of Golgi apparatus project, 1536-format plate, OD 615 nm (AID 637; in the data active = inhibition above about 30%). As to conditions: yeast transport mutant growth, absorbance 615 nm, 18 h; stronger effect = higher value.
Setting [9] is: H69AR cells + 2 uM doxorubicin, measured here: viability with 2 uM doxorubicin, stronger effect = lower value.
[10] abbreviates: H69AR cells, compound alone cytotoxicity.

Sequence of Receptor tyrosine-protein kinase erbB-2 (Homo sapiens) (P04626 whole entry, looked up): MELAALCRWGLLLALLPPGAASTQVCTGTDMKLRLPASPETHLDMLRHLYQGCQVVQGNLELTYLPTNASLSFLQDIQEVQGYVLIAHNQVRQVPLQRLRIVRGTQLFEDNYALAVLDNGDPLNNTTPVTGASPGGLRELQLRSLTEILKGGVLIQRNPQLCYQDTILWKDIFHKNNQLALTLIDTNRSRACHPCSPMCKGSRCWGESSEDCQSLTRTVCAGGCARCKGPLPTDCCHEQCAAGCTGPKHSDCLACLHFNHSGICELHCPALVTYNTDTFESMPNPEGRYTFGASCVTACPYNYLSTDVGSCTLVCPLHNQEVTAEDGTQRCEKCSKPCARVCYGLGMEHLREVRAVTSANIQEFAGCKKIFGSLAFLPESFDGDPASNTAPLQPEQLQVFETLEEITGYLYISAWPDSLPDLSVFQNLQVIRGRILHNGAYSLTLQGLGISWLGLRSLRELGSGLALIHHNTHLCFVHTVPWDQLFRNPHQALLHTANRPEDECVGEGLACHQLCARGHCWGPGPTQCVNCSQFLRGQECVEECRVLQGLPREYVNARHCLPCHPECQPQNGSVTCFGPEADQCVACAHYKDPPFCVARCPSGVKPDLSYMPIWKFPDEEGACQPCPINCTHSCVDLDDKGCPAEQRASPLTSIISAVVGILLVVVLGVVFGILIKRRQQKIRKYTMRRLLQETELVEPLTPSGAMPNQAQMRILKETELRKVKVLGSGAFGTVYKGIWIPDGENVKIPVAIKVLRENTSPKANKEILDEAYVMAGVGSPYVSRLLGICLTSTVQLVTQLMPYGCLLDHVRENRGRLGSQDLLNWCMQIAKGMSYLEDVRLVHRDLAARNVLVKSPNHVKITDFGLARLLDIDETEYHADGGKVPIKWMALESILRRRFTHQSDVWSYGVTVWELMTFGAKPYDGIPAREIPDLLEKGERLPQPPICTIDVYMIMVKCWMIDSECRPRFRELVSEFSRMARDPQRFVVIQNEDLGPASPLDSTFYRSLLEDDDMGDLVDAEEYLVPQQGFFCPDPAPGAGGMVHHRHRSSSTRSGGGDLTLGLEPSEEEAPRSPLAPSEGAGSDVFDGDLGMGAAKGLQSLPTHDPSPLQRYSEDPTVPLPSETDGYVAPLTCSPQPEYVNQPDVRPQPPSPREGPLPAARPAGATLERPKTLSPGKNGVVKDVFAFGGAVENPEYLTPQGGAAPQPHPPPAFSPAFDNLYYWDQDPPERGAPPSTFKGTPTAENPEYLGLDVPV

Broadly, the viability is a read-out of living cells in per cent, often relative to untreated cells. The term inhibition denotes the relative decrease from the control value, in per cent. For `O=C(O)C1CC=CCC1C(=O)Nc1ccc(S(=O)(=O)N2CCCc3ccccc32)cc1` (stereo not given), the viability in assay [1] is 85.5%; in assay [3], 85.5% (inactive); in assay [4], 64.4% (inactive); in assay [5] it was 98.7% (inactive); in assay [6] (setting [9]) it was 94.1%; in assay [6] (setting [10]), 98.7%. The Her2 level in assay [2] was 88% (inactive). Further, in assay [6] (H69AR cells + 2 uM doxorubicin), the differential viability (reversal) was 4.55% (inactive). Further, the inhibition in assay [7] was -3.73% (inactive); in assay [8], 0% (inactive).

As for `COc1ccc(C2=NOC(C(=O)NCc3ccc(F)cc3)C2)cc1OC` (stereo not given), the viability was 95.5% in assay [1]; 95.5% (inactive) in assay [3]; 42% (inactive) in assay [4]; 29.3% (active) in assay [5]; 63.9% in assay [6] (setting [9]); 29.3% in assay [6] (setting [10]). Besides, the Her2 level in assay [2] is 87.5% (inactive). For the same compound, the differential viability (reversal) in assay [6] (H69AR cells + 2 uM doxorubicin) is -34.5% (inactive). In addition, the inhibition in assay [7] is -1.32% (inactive); in assay [8], 5.4% (inactive).

In the case of `Cn1c2c(c(=O)n(C)c1=O)CN(CCCN1CCOCC1)CN2`, the viability in assay [1] was 100%; in assay [3], 100% (inactive); in assay [4], 106% (inactive); in assay [5] it was 108% (inactive); in assay [6] (setting [9]), 101%; in assay [6] (setting [10]), 108%. For the same compound, the Her2 level in assay [2] is 86.5% (inactive). The differential viability (reversal) in assay [6] (H69AR cells + 2 uM doxorubicin) was 7.39% (inactive). In addition, the inhibition is -5.26% (inactive) in assay [7] and -5.27% (inactive) in assay [8].

With `CCCS(=O)(=O)Nc1c(C(=O)O)[nH]c2ccccc12`, the viability was 94.5% in assay [1]; 94.5% (inactive) in assay [3]; 83.9% (inactive) in assay [4]; 94.5% (inactive) in assay [5]; 106% in assay [6] (setting [9]); 94.5% in assay [6] (setting [10]). Also, the Her2 level in assay [2] was 93% (inactive). Also, the differential viability (reversal) in assay [6] (H69AR cells + 2 uM doxorubicin) is -11.1% (inactive). Besides, the inhibition in assay [7] was -5.13% (inactive); in assay [8], -12.8% (inactive).

Take `COc1ccc(C(N)=O)cc1N`: the viability in assay [1] was 77.5%; in assay [3], 77.5% (inactive); in assay [4], 105% (inactive); in assay [5] it was 94.6% (inactive); in assay [6] (setting [9]), 96.3%; in assay [6] (setting [10]) it was 94.6%. The Her2 level in assay [2] was 116% (inactive). The differential viability (reversal) in assay [6] (H69AR cells + 2 uM doxorubicin) is -1.72% (inactive). Further, the inhibition is 4.81% (inactive) in assay [7] and 18% (inactive) in assay [8].

Regarding `c1nnc(NC2=NCCCCC2)s1`, the viability was 91.5% in assay [1]; 91.5% (inactive) in assay [3]; 109% (inactive) in assay [4]; 101% (inactive) in assay [5]; 98.5% in assay [6] (setting [9]); 101% in assay [6] (setting [10]). In assay [2], the Her2 level is 112% (inactive). Besides, the differential viability (reversal) in assay [6] (H69AR cells + 2 uM doxorubicin) is 2.23% (inactive). Besides, the inhibition is -2.16% (inactive) in assay [7] and -7.5% (inactive) in assay [8].

Consider `O=C(Cn1nc(-c2ccc3c(c2)OCCO3)ccc1=O)Nc1ccc(N2CCOCC2)cc1`, for which the viability in assay [1] is 94%; in assay [3] it was 94% (inactive); in assay [4], 112% (inactive); in assay [5] it was 110% (inactive); in assay [6] (setting [9]) it was 93.2%; in assay [6] (setting [10]) it was 110%. Further, the Her2 level in assay [2] is 108% (inactive). In addition, the differential viability (reversal) in assay [6] (H69AR cells + 2 uM doxorubicin) is 16.4% (inactive). Further, the inhibition in assay [7] was -3.03% (inactive); in assay [8] it was 0.17% (inactive).

In the case of `Cc1ccc(-n2c(Cn3cnc4ccccc43)nnc2SCC(=O)O)cc1`, the viability in assay [1] is 102%; in assay [3], 102% (inactive); in assay [4], 94.3% (inactive); in assay [5] it was 97.7% (inactive); in assay [6] (setting [9]), 92.3%; in assay [6] (setting [10]) it was 97.7%. Further, in assay [2], the Her2 level is 108% (inactive). Besides, the differential viability (reversal) in assay [6] (H69AR cells + 2 uM doxorubicin) was 5.34% (inactive). The inhibition in assay [7] was -4.13% (inactive); in assay [8], 24.3% (inactive).

For the compound `CCNC(=O)CC1C(=O)N(c2ccccc2)C(=O)N1Cc1ccc(OC)cc1` (stereo not given), the viability in assay [1] is 94.5%; in assay [3] it was 94.5% (inactive); in assay [4], 91.9% (inactive); in assay [5] it was 94.8% (inactive); in assay [6] (setting [9]), 89.1%; in assay [6] (setting [10]), 94.8%. In addition, in assay [2], the Her2 level was 100% (inactive). Also, the differential viability (reversal) in assay [6] (H69AR cells + 2 uM doxorubicin) was 5.68% (inactive). Besides, the figures for the inhibition in assay [7] and in assay [8] were -3.68% (inactive) and -2.91% (inactive), respectively.

Turning to `CCc1nnc(NC(=O)c2cc3c(s2)CCCCC3)s1`, the viability was 92.5% in assay [1]; 92.5% (inactive) in assay [3]; 90.5% (inactive) in assay [4]; 76.1% (inactive) in assay [5]; 78.7% in assay [6] (setting [9]); 76.1% in assay [6] (setting [10]). The Her2 level in assay [2] was 108% (inactive). Moreover, in assay [6] (H69AR cells + 2 uM doxorubicin), the differential viability (reversal) was -2.58% (inactive). Further, the figures for the inhibition in assay [7] and in assay [8] were -1.17% (inactive) and -3.44% (inactive), respectively.

For the compound `COc1ccccc1OCCn1c(=O)sc2ccccc21`, the viability is 95% in assay [1]; 95% (inactive) in assay [3]; 89.6% (inactive) in assay [4]; 99.6% (inactive) in assay [5]; 108% in assay [6] (setting [9]); 99.6% in assay [6] (setting [10]). Moreover, the Her2 level in assay [2] was 93% (inactive). Besides, in assay [6] (H69AR cells + 2 uM doxorubicin), the differential viability (reversal) is -8.55% (inactive). Further, the inhibition in assay [7] is -1.05% (inactive); in assay [8] it was -7.94% (inactive).

For the compound `c1ccc(Cc2ccc(OCCn3cncn3)cc2)cc1`, the viability is 84% in assay [1]; 84% (inactive) in assay [3]; 98.6% (inactive) in assay [4]; 95% (inactive) in assay [5]; 80.4% in assay [6] (setting [9]); 95% in assay [6] (setting [10]). The Her2 level in assay [2] was 108% (inactive). Further, the differential viability (reversal) in assay [6] (H69AR cells + 2 uM doxorubicin) is 14.6% (inactive). The inhibition in assay [7] is -3.92% (inactive); in assay [8] it was -7.38% (inactive).

With `C=CCOC(=O)CCC(=O)Nc1cc(OC)nc(OC)n1`, the viability in assay [1] was 112%; in assay [3], 112% (inactive); in assay [4], 92.1% (inactive); in assay [5] it was 90.8% (inactive); in assay [6] (setting [9]), 90.1%; in assay [6] (setting [10]), 90.8%. In assay [2], the Her2 level was 112% (inactive). The differential viability (reversal) in assay [6] (H69AR cells + 2 uM doxorubicin) is 0.705% (inactive). Further, the inhibition was -3.07% (inactive) in assay [7] and 8.73% (inactive) in assay [8].

Turning to `CC(=O)N1CCc2cc(S(=O)(=O)NCCC3=CCCCC3)ccc21`, the viability is 108% in assay [1]; 108% (inactive) in assay [3]; 64% (inactive) in assay [4]; 91.1% (inactive) in assay [5]; 99% in assay [6] (setting [9]); 91.1% in assay [6] (setting [10]). Further, in assay [2], the Her2 level is 85% (inactive). Moreover, in assay [6] (H69AR cells + 2 uM doxorubicin), the differential viability (reversal) was -7.85% (inactive). For the same compound, the results for the inhibition in assay [7] and in assay [8] were -3.29% (inactive) and -2.22% (inactive), respectively.
